# Assay results from ChEMBL document CHEMBL1955766, “Structure guided development of novel thymidine mimetics targeting Pseudomonas aeruginosa thymidylate kinase: from hit to lead generation” (J Med Chem, 2012).
# Key:
# [1] = Inhibition of Pseudomonas aeruginosa thymidylate kinase expressed in Escherichia coli BL21 (DE3) cells assessed as phosphorylation of dTMP to dTDP after 20 mins by spectrophotometric analysis
# Procedure, shortened: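 PaTMK from pET15b in E. coli BL21 DE3, purified by HisTrap and Superdex 200, used at 40 nM. dTDP formation was coupled via PK/LDH/NDP kinase to NADH oxidation (A340) over 20 min at 25 °C.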
# Pseudomonas aeruginosa [2] = assay: Antibacterial activity against Pseudomonas aeruginosa PAO1; assay type: functional
# Pseudomonas aeruginosa [3] = assay: Antibacterial activity against […], MexXY, MeyZ efflux pump- knock out Pseudomonas aeruginosa PAO280; assay type: functional
# [4] = Selectivity ratio of IC50 for human thymidylate kinase to IC50 for Pseudomonas aeruginosa thymidylate kinase
# Procedure, shortened: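 Compound tested at 0.39–200 μM. Reaction 2 min at room temperature, then ADP detection reagents 30 min. Fluorescence read at ex 485/em 535 nm, corrected using 5 μM ADP interference controls and no-enzyme controls. Result is the ratio against the PaTMK coupled-assay IC50.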
# [5] = target: T1, Thymidylate kinase (Homo sapiens) (UniProt P23919); assay: Inhibition of human thymidylate kinase using dTMP as substrate at 200 uM after 30 mins by fluorescence analysis
# T1 sequence (whole entry): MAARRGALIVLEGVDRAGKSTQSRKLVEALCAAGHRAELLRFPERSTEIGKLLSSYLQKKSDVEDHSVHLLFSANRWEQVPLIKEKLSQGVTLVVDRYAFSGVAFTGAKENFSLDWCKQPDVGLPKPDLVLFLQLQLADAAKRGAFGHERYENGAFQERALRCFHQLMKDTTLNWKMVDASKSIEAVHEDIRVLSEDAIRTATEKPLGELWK
# Procedure, shortened: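 Inhibitor range 0.39–200 μM. Reaction runs 2 min at room temperature, then ADP-detection reagents for 30 min. Read-out is fluorescence at ex 485/em 535 nm. Percent inhibition is corrected using no-enzyme and 5 μM ADP interference controls.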
# Thymidylate kinase = target: T2, Thymidylate kinase (Homo sapiens, UniProt P23919); assay: Inhibition of human thymidylate kinase using dTMP as substrate after 30 mins by fluorescence analysis
# T2 sequence (P23919 whole entry): T1 sequence (whole entry)
# BL21-DE3 = assay: Ratio of dFTM IC50 to compound IC50 for Pseudomonas aeruginosa thymidylate kinase expressed in Escherichia coli BL21 (DE3) cells assessed as phosphorylation of TMP to dTDP after 20 mins by spectrophotometric analysis
# Procedure, shortened: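 His-tagged P. aeruginosa TMK expressed in E. coli BL21(DE3) and purified (Ni affinity, gel filtration). TMK diluted in buffer; 40 nM enzyme. Coupled PK/LDH/NDP kinase read-out: 2 mM ATP, 54 μM TMP, 2 mM PEP, 0.22 mM NADH, 40 mM HEPES pH 8.0, 80 mM KCl, 1.6 mM MgCl2. A340 decrease followed 20 min at 25 °C. Twenty 1.67-fold dilutions from 200 or 100 μM final. Initial rates relative to EDTA and enzyme-alone controls. IC50 ratio versus reference inhibitor.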
SMILES,IC50 [1] [µM],MIC (Pseudomonas aeruginosa [2]) [mg/L],MIC (Pseudomonas aeruginosa [3]) [mg/L],Ratio IC50 [4],inhibition [5] [%],IC50 (Thymidylate kinase) [µM],Ratio IC50 (BL21-DE3)
Cl.Cn1c(=O)[nH]c2ncc(-c3cccc(C(=O)NCCCc4cccc(CN)c4)c3)cc21,2.2,> 256,> 256,–,–,–,–
Cn1c(=O)[nH]c2ncc(-c3cccc(C(=O)NCC(N)=O)c3)cc21,0.88,> 256,> 256,–,–,–,–
Cn1c(=O)[nH]c2ncc(-c3cccc(C(=O)NCC(=O)O)c3)cc21,0.88,> 256,> 256,–,–,–,–
Cn1c(=O)[nH]c2ncc(-c3cccc(C(=O)NCC#N)c3)cc21,2.1,> 256,> 256,–,–,–,–
Cn1c(=O)[nH]c2ncc(-c3ccc(O)cc3)cc21,21,> 256,> 256,–,–,–,–
Cn1c(=O)[nH]c2ncc(-c3ccc(C(N)=O)cc3)cc21,> 200,> 256,> 256,–,–,–,–
Cn1c(=O)[nH]c2ncc(-c3cccc(C(=O)NCCCC4CCCC4)c3)cc21,0.81,> 256,> 256,–,–,–,–
Cn1c(=O)[nH]c2ncc(-c3cccc(C(=O)NCCCc4ccc(C(=O)O)cc4)c3)cc21,2.7,> 256,> 256,–,–,–,–
Cl.Cn1c(=O)[nH]c2ncc(-c3cccc(C(=O)NCCCc4ccc(CN)cc4)c3)cc21,3.2,> 256,> 256,–,–,–,–
Cn1c(=O)[nH]c2ncc(-c3cccc(C#N)c3)cc21,> 200,> 256,> 256,–,–,–,–
Cn1c(=O)[nH]c2ncc(-c3cccc(C(=O)NCC(Cc4ccccc4)C(=O)O)c3)cc21 (racemic),0.25,> 256,> 256,–,–,–,–
Cn1c(=O)[nH]c2ncc(-c3cccnc3)cc21,66,> 256,> 256,–,–,–,–
Cn1c(=O)[nH]c2ncc(-c3cccc(C(=O)NCCCc4cccc(C(=O)O)c4)c3)cc21,2.4,> 256,> 256,–,–,–,–
Cn1c(=O)[nH]c2ncc(-c3cccc(O)c3)cc21,11,> 256,> 256,–,–,–,–
CC(NC(=O)c1cccc(-c2cnc3[nH]c(=O)n(C)c3c2)c1)C(=O)O (centres undefined),5,> 256,> 256,–,–,–,–
Cn1c(=O)[nH]c2ncc(-c3cccc(C(=O)NCCCc4ccccc4C(=O)O)c3)cc21,2,> 256,> 256,–,–,–,–
Cn1c(=O)[nH]c2ncc(-c3cccc(C(=O)NCc4ccccc4)c3)cc21,1,> 256,> 256,–,–,–,–
Cn1c(=O)[nH]c2ncc(-c3cccc(C(=O)NCCO)c3)cc21,2.6,> 256,> 256,–,–,–,–
Cn1c(=O)[nH]c2ncc(-c3cccc(CO)c3)cc21,37,> 256,> 256,–,–,–,–
Cn1c(=O)[nH]c2ncc(-c3cccc(C(=O)NCCCN4CCOCC4)c3)cc21,5.8,> 256,> 256,–,–,–,–
Cn1c(=O)[nH]c2ncc(-c3cccc(C(=O)NCc4nc5ccccc5[nH]4)c3)cc21,68,> 256,> 256,–,–,–,–
Cn1c(=O)[nH]c2ncc(-c3cccc(C(=O)NCCCc4ccc(C(F)(F)F)cc4)c3)cc21,0.16,> 256,> 256,> 1000,55,124,–
Cn1c(=O)[nH]c2ncc(-c3cccc(C(=O)NC(CCc4ccccc4)C(=O)O)c3)cc21 (racemic),12,> 256,> 256,–,–,–,–
Cn1c(=O)[nH]c2ncc(-c3ccccc3)cc21,–,> 256,> 256,–,17,> 200,–
Cn1c(=O)[nH]c2ncc(-c3cccc(C(=O)NCc4ccccn4)c3)cc21,6.2,> 256,> 256,–,–,–,–
CN(C)C(=O)c1cccc(-c2cnc3[nH]c(=O)n(C)c3c2)c1,104,> 256,> 256,–,–,–,–

SMILES,IC50 [1] [µM],MIC (Pseudomonas aeruginosa [2]) [mg/L],MIC (Pseudomonas aeruginosa [3]) [mg/L],Ratio IC50 [4],inhibition [5] [%],IC50 (Thymidylate kinase) [µM],Ratio IC50 (BL21-DE3)
Cn1c(=O)[nH]c2ncc(-c3cccc(C(=O)NCCc4nc5ccccc5[nH]4)c3)cc21,3,> 256,> 256,–,–,–,–
CC(=O)Nc1cccc(-c2cnc3[nH]c(=O)n(C)c3c2)c1,3.4,> 256,> 256,–,–,–,–
Cn1c(=O)[nH]c2ncc(-c3cccc(C(=O)NCCCc4ccc(F)cc4)c3)cc21,0.12,> 256,> 256,> 1000,58,123,–
COC(=O)c1ccccc1CCCNC(=O)c1cccc(-c2cnc3[nH]c(=O)n(C)c3c2)c1,0.37,> 256,> 256,–,–,–,–
Cn1c(=O)[nH]c2ncc(-c3cccc(S(N)(=O)=O)c3)cc21,> 200,> 256,> 256,–,–,–,–
Cn1c(=O)[nH]c2ncc(-c3ccncc3)cc21,152,> 256,> 256,–,–,–,–
Cl.Cn1c(=O)[nH]c2ncc(-c3ccc(CN)cc3)cc21,4.9,> 256,> 256,–,–,–,–
Cn1c(=O)[nH]c2ncc(-c3cccc(N)c3)cc21,63,> 256,> 256,–,–,–,–
Cc1cn([C@H]2C[C@H](O)[C@@H](CF)O2)c(=O)[nH]c1=O,–,> 256,> 256,–,–,–,–
CNC(=O)c1cccc(-c2cnc3[nH]c(=O)n(C)c3c2)c1,2.2,> 256,> 256,–,–,–,–
Cn1c(=O)[nH]c2ncc(-c3cccc(C(=O)NCCCc4c[nH]cn4)c3)cc21,0.99,> 256,> 256,–,–,–,–
Cn1c(=O)[nH]c2ncc(-c3cncnc3)cc21,> 200,> 256,> 256,–,–,–,–
Cn1c(=O)[nH]c2ncc(-c3cccc(C(=O)NCCc4ccccc4)c3)cc21,2.9,> 256,> 256,–,–,–,–
Cl.Cn1c(=O)[nH]c2ncc(-c3cccc(C(=O)NCCN)c3)cc21,3.2,> 256,> 256,–,–,–,–
Cn1c(=O)[nH]c2ncc(-c3cccc(C(=O)NCCCc4c[nH]c5ccccc45)c3)cc21,0.2,> 256,> 256,–,–,–,–
CC(=O)c1cccc(-c2cnc3[nH]c(=O)n(C)c3c2)c1,13,> 256,> 256,–,–,–,–
Cl.Cn1c(=O)[nH]c2ncc(-c3cccc(CN)c3)cc21,> 200,> 256,> 256,–,–,–,–
Cn1c(=O)[nH]c2ncc(-c3cccc(C(=O)NCCCc4cccnc4)c3)cc21,0.51,> 256,> 256,–,–,–,–
Cn1c(=O)[nH]c2ncc(-c3cccc(C(N)=O)c3)cc21,–,> 256,> 256,–,12,> 200,60
Cn1c(=O)[nH]c2ncc(-c3cccc(C(=O)NCCCc4ccccc4)c3)cc21,0.12,> 256,> 256,> 1000,43,> 200,–
Cn1c(=O)[nH]c2ncc(-c3cccc(C(=O)NCCS(=O)(=O)O)c3)cc21,1.3,> 256,> 256,–,–,–,–
Cn1c(=O)[nH]c2ncc(-c3cccc(C(=O)NCCc4ccncc4)c3)cc21,2,> 256,> 256,–,–,–,–
Cn1c(=O)[nH]c2ncc(-c3cccc(C(=O)NCCC(=O)O)c3)cc21,2.6,> 256,> 256,–,–,–,–
Cn1c(=O)[nH]c2ncc(-c3cccc(C(=O)NCCc4c[nH]cn4)c3)cc21,2.3,> 256,> 256,–,–,–,–
Cn1c(=O)[nH]c2ncc(-c3cccc(F)c3)cc21,> 200,> 256,> 256,–,–,–,–
